Arbovirus anti = antivirals against arbovirus infection, primary screen, cell-based, full library, 10K replicate subset. arbovirus infection cell-based antiviral screen. inhibition, % at 10 µM. actives 0.37% (n = 200,000); in the data active means inhibition above about 30%
Wee1 degr inh = Wee1 degradation inhibitors, primary screen, cell-based, HeLa, Wee1K328M-luciferase, luminescence; Wee1-like protein kinase (Homo sapiens), P30291; HeLa Luc-Wee1K328M stability; 100% = proteasome inhibitor MG132 effect; reporter increase, % at 5 µM; actives 1.2% (n = 220,000);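 active means activation above the mean of all tested compounds plus 3 SD, set per screening run, cut at about 8.8% in these data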;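 further: cells exposed to compound for 20 h before luminescence read; 0% = DMSO alone and 100% = MG132 at 30 µM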
Target sequence (P30291 whole entry K328M): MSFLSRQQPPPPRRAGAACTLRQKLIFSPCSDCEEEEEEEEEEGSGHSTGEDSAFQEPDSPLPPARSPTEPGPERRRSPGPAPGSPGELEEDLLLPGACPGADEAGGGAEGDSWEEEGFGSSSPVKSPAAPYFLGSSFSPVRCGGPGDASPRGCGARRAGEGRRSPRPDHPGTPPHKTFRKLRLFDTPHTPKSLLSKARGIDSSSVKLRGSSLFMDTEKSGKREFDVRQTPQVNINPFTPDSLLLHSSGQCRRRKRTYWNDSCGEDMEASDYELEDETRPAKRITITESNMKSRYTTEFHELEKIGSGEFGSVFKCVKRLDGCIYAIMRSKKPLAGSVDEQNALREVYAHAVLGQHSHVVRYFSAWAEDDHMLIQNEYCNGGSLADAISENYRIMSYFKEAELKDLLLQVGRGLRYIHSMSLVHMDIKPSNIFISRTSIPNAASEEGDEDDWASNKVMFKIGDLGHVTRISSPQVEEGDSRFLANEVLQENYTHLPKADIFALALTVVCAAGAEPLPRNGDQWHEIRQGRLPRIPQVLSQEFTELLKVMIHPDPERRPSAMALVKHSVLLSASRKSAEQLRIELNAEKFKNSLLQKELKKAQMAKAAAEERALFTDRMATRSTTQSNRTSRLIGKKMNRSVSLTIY
L major viab = Leishmania major promastigote growth inhibition, primary screen. Leishmania major promastigotes, resazurin fluorescence viability. AID 1063, 2008. inhibition, % at 10 µM. actives 9% (n = 200,000);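 further: promastigotes grown with compound for 44 hours at 28 °C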
Rad51 HR inh = human RAD51 strand exchange inhibitors, primary screen, biochemical, fluorescence. DNA repair protein RAD51 homolog 1 (Homo sapiens), Q06609. hRad51 DNA strand exchange, fluorescence dequenching. inhibition, % at 10 µM. actives 0.085% (n = 200,000);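 active means inhibition above 40% at the single screening dose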;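 further: 0% = DMSO control wells and 100% = blanks with heterologous ssDNA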
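Read-out basis: percent inhibition relative to plate controls and blanks / Assay system: human Rad51 nucleoprotein filaments preassembled on unlabelled ssDNA / Timing: filaments 15 min 37 °C, then compound 30 min / Control set: per-plate controls and blanks / Technique: fluorescence dequenching at 485/520 nm / Compound: 10 µM final, single point / Also added: Fluorescein- and BHQ1-tagged 47-mer duplex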
CHOP inhibitor = inhibitors of CHOP promoter induction, primary screen, cell-based, unfolded protein response, luciferase reporter | CHO-K1 CHOP-promoter luciferase, tunicamycin-induced, 15-18 h | inhibition, % at 10 µM | actives 3.8% (n = 220,000) | AID 2732, 2010;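 active means compounds that reduced the stress-induced luciferase reporter signal by more than about 70% of percent inhibition, limit read from the data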;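 further: 0% = tunicamycin plus vehicle and 100% = wells without tunicamycin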
PKD1 kinase inh = inhibitors of human PKD1 kinase, biochemical, fluorescence polarization | Serine/threonine-protein kinase D1 (Homo sapiens), Q15139 | PKD1 kinase fluorescence polarization assay | inhibition, % (test concentration not listed) | actives 0.056% (n = 200,000)
CHOP confirm = retest of CHOP induction inhibitors, confirmation, cell-based; inhibition, % at 10 µM; actives 45% (n = 2,100); CHO-CHOP promoter luciferase reporter, tunicamycin-induced, luminescence; shares compounds with CHOP inhibitor;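 active means mean of three repeat readings of reporter signal inhibition above a set limit, cut at about 70% in these data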;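 further: 0% = tunicamycin plus vehicle and 100% = wells lacking tunicamycin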
Active calls of the source: *; · = not tested or not shown; ! = not active in a repeat. In the library only some 12% were active in any assay of this set; here they are far more common. Unless noted, no stated cut-off is given here; in the data, active means inhibition above about 50%; inactive means the rest.

SMILES	Arbovirus anti	Wee1 degr inh	L major viab	Rad51 HR inh	CHOP inhibitor	PKD1 kinase inh	CHOP confirm
Cc1ccc(-c2nc(C(Cl)Cl)c3ccccc3n2)cc1	·	-3	·	22	103*	·	100*
C[C@H](NC(=O)c1nc[nH]c1C(=O)N[C@@H](Cc1ccccc1)C(=O)OC(C)(C)C)C(=O)OC(C)(C)C	·	·	·	1	97*	·	100*
COc1ccc2nc(NC(=O)Nc3ccccc3)sc2c1	19	-1	1	-4	26	-5	·
O=C(CSc1nnnn1-c1ccc(Cl)cc1)NC(=O)Nc1ccc2c(c1)OCCO2	1	-2	-6	5	100*	-7	51
Cc1cccn2c(=O)c(/C=C(\C#N)C(=O)NCc3ccccc3)c(N3CCC(C(N)=O)CC3)nc12	·	4	·	16	-8	·	·
O=C(Nc1ccc(-c2nc3ccccc3s2)cc1)C1=COCCO1	0	0	-9	13	104*	-8	92*
CCn1c(SCC(=O)Nc2ccccc2OC)nc(O)cc1=O	·	-1	·	-12	21	·	·
Cn1c(-c2ccccc2)c(C(=O)CCl)c2ccccc21	-29	-1	98*	-1	108*	1	46
CC(C)CC(=O)Nc1ccccc1N1CCOCC1	3	-3	-4	-9	28	2	·
N#CC1=C(N)C(C#N)(C#N)C(c2cccnc2)C2CC(c3ccccc3)CC=C12 (stereo unspecified)	-2	-4	55*	-2	96*	-10	33
Cc1ccc(Sc2nc(-c3ccccc3)nnc2C(F)(F)F)cc1	10	0	12	0	107*	3	-50
O=C(CN1CCN(c2ccccc2)CC1)Nc1c(C(=O)C2CC2)oc2ccccc12	3	-2	1	-6	5	0	·
CCSC(=Nc1ccccc1)Nc1ccccc1	-1	-1	16	-9	14	-4	·
COc1ccc(C(=O)Nc2nnc(-c3ccco3)s2)cc1	-37	0	19	1	107*	-4	73*
Cc1cc(Oc2cc(N)cc([N+](=O)[O-])c2)ccc1Cl	0	-2	-8	2	102*	-9	4
COC(=O)C1=CN(CC2CCCO2)C=C(C(=O)OC)C1c1ccsc1 (stereo unspecified)	7	1	-5	-5	-31	-16	·
CCCCOc1ccc(S(=O)(=O)NNC(=O)C2Cc3c(ccc4ccccc34)O2)cc1 (stereo unspecified)	-1	-3	45	0	98*	-14	59
O=C(Nc1nc2cc3c(cc2s1)OCCO3)c1ccc(N2C(=O)CCC2=O)cc1	·	-2	·	·	1	·	·
O=C(CN1c2ccccc2Sc2ccccc21)NNC(=O)Nc1ccc(Cl)cc1	·	-1	·	11	100*	·	27
C/C(=N/OC(=O)c1ccc(C(F)(F)F)cc1)c1oc(C)nc1C	·	3	·	-9	-6	·	·
COc1ccc(S(=O)(=O)N(C(=O)C(C)C)c2ccc3oc(=O)sc3c2)cc1	-2	-2	-3	6	37	10	·
C=CCN1C(=O)/C(=C2/Sc3ccccc3N2C)SC1=Nc1ccccc1C	-2	-1	2	7	0	6	·
N#CC1=C(N)N2C(=C(C#N)C1c1ccc(Br)cc1)Nc1ccccc12 (stereo unspecified)	-9	5	18	-4	106*	2	94*
COc1cc2nc(CSc3nc(-c4ccc(F)cc4)cs3)[nH]c(=O)c2cc1OC	1	0	6	-2	105*	-1	51
OC(CN1CCN(c2cccc(C(F)(F)F)c2)CC1)c1c[nH]c2ccccc12 (stereo unspecified)	5	2	41	-5	97*	-6	47
SMILES	Arbovirus anti	Wee1 degr inh	L major viab	Rad51 HR inh	CHOP inhibitor	PKD1 kinase inh	CHOP confirm
Cc1ccc(C(=O)OCC(=O)Nc2cccc(S(=O)(=O)NC3=NCCCCC3)c2)c(C)c1	3	-3	2	-3	-3	-7	·
CCCc1cc(-c2[nH]ncc2-c2ccc3c(c2)OCCCO3)c(O)cc1O	-29	-1	26	0	101*	2	9
Cc1nn2c(N)c(C#N)cnc2c1-c1ccc(Cl)cc1	-12	-2	-5	·	98*	-8	-26
Cc1ccc(S(=O)(=O)N[C@@H](Cc2ccccc2)C(=O)CCl)cc1	-4	-2	-6	6	108*!	-10	-261
CCOC(=O)c1oc2ccc(S(=O)(=O)n3nc(-c4ccc(C)cc4)cc3N)cc2c1C	-14	0	91*	0	97*	11	56
CCc1nnc(NC(=O)c2sc3nc4c(cc3c2N)CCCCCC4)s1	-24	0	-4	-6	105*	7	2
O=C(NCC(O)CN1CCOCC1)c1ccc([N+](=O)[O-])cc1 (stereo unspecified)	3	-1	-6	6	18	1	·
CN(Cc1ccc(Cl)cc1)C(=O)CCl	2	3	43	·	104*	-10	32
Cc1ccc(NNC(=S)Nc2ccc(C(C)C)cc2)c(C)c1	-12	7	5	·	106*	-2	16
O=C(CCC(=O)c1ccc(Br)cc1)Nc1cccc(C(F)(F)F)c1	13	-1	-10	1	108*	-1	-4
CC(C)C(NC(=O)c1ccc(C(C)(C)C)cc1)C(=O)NCC(c1ccccc1)N(C)C (stereo unspecified)	·	-2	·	-30	17	·	·
O=C1C(Cl)=C(Nc2ccccc2)C(=O)c2ccccc21	-36	1	-5	6	112*	0	127*
Cc1cc(N2CCOCC2)nc(NCc2ccccc2)n1	2	-1	9	-7	33	1	·
COc1ccc(OC)c(NC(=O)CSc2ccc3nnc(-c4cccnc4)n3n2)c1	6	1	2	2	-4	-7	·
N=c1n(CC(=O)c2ccc([N+](=O)[O-])cc2)c2ccccc2n1Cc1ccc(Cl)cc1	-1	-1	100*	-29	105*	13	122*
O=c1[nH]c(=O)n(Cc2ccco2)c2c1C(C(F)(F)F)(C(F)(F)F)N=C(c1ccc(F)cc1)N2	14	-1	12	-2	100*	-12	87*
COc1ccccc1NC(=O)CSc1nc2c(sc3ccccc32)c(=O)n1CCN(C)C	-1	-1	3	14	29	-3	·
Cc1cc(C)n(-c2nc(N(c3ccccc3)c3ccccc3)nc(-n3nc(C)cc3C)n2)n1	-6	-2	54*	-1	109*	4	140*

Bioassay records (PubChem BioAssay)
